Screening results as filed in PubChem.
SENP8 block-1 – blocks human SENP8 cleavage of Nedd8 substrate. Q96LD8. recombinant SENP8, Nedd8 substrate fluorescence. inhibition, % at 20 µM. hit rate 0.64% among 360,000. AID 602440; in the data active = inhibition mostly above about 40%, no sharp cut-off; inactive = mostly below about 27%
SENP6 block – inhibitors of human SENP6 protease; Q9GZR1; Recombinant SENP6 catalytic domain, aminoluciferin luminescence; inhibition, % at 10 µM; hit rate 1.8% among 330,000;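 active = inhibition above about 50% at the single tested dose, limit read from the data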;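 note: plate controls were DMSO wells with enzyme for no effect and DMSO wells lacking enzyme for full effect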
Target sequence (Q9GZR1 628-1112 limits assumed): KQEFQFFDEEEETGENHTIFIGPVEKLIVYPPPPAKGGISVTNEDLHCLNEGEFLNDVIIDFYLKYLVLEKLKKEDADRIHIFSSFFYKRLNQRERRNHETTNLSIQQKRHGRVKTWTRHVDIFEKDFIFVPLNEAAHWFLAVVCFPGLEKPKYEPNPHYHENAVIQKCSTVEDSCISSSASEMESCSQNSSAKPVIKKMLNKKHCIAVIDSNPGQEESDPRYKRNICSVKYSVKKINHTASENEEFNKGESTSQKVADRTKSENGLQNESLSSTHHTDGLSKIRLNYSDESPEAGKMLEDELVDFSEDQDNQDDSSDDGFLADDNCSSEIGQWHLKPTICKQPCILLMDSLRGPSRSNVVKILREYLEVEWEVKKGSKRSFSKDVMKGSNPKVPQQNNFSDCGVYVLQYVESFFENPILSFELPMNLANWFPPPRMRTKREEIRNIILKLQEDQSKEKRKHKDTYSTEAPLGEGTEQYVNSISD
UBC13 inh – human UBC13 polyubiquitination inhibition | inhibition, % at 20 µM | P61088 | hit rate 0.47% among 330,000 | UBC13 polyubiquitin chain formation, TR-FRET; in the data active = inhibition above about 45%, passing the limit was not always enough
Target sequence (P61088 whole entry, looked up): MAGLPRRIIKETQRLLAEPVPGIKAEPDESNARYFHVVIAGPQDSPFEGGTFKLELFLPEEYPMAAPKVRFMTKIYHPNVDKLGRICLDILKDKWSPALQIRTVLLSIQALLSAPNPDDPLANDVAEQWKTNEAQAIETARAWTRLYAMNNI
Apaf1 inhib – blocks human Apaf-1 apoptosome activity; O14727; reconstituted apoptosome caspase-3 activity, DEVD-Rh110 fluorescence; inhibition, % at 20 µM; hit rate 0.71% among 330,000; active = inhibition of at least 40% at 20 µM;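 note: plate controls were DMSO wells for no effect and DEVD-CHO caspase inhibitor wells for full effect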
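Medium: Hepes buffer, pH 7.5 / System: biochemical Apaf-1 apoptosome reconstitution / Measured by: Rh110 fluorescence, excitation 480 nm, emission 540 nm / Times: compound with Apaf-1, dATP, procaspase-3 30 min, then 50 min reaction, room temperature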
SENP7 inh – inhibitors of human SENP7 protease; hit rate 1.5% among 330,000; Q9BQF6; inhibition, % at 5 µM; recombinant SENP7, Z-RLRGG-aminoluciferin luminescence, 40 min;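 active = inhibition above about 50% at the single test dose, limit read from the data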;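 note: plate controls were DMSO with enzyme for no effect and no enzyme buffer wells for full effect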
SENP8 block-2 – SENP8 protease inhibition | Q96LD8 | purified SENP8, Z-RLRGG-aminoluciferin cleavage, luminescence | inhibition, % at 10 µM | hit rate 1.2% among 330,000 | AID 2540; in the data active = inhibition above about 50%
* marks the source's active call; other numbers are inactive results. Most compounds without a hit are left out; they make up all but 3% or so of the library.

Nc1ccc2oc(-c3cccs3)nc2c1 was read as SENP8 block-1 -323.7, SENP6 block 16.3, UBC13 inh 6.3, Apaf1 inhib 4.8, SENP7 inh 16.9 and SENP8 block-2 2.1.
`NC1=C(Cl)C(=O)c2ccccc2C1=O` gave SENP8 block-1 82.9*.
For Cc1cc(C(=O)CN2C(=O)C(=O)N(Cc3ccccc3)C2=O)c(C)n1-c1ccc2c(c1)OCCO2 the results were SENP8 block-1 8.4, SENP6 block -14.2, UBC13 inh -13.4, Apaf1 inhib 17.3, SENP7 inh 3.5 and SENP8 block-2 1.6.
C#CCOCCOCCOCCNc1nc(N2CCN(C(=O)[C@H]([C@@H](C)CC)n3cc([C@@H](N)CO)nn3)CC2)nc(N2CCN(C(=O)[C@H](Cc3cc4ccccc4[nH]3)n3cc([C@@H](N)Cc4ccc(O)cc4)nn3)CC2)n1 was read as SENP6 block -20.1, UBC13 inh 97.6*, Apaf1 inhib 56.6*, SENP7 inh -7.5 and SENP8 block-2 -11.6.
O=C(CSc1nnc(SCc2ccc(Cl)cc2)s1)N/N=C/c1ccc(C(=O)O)cc1 was read as SENP8 block-1 12.6, SENP6 block 85.0*, UBC13 inh -2.2, Apaf1 inhib -11.7, SENP7 inh 37.2 and SENP8 block-2 64.9*.
COC(=O)c1ccc(C2Nc3cccc4cccc(c34)N2)cc1 was read as SENP8 block-1 54.0*, SENP6 block 27.4, UBC13 inh -23.3, Apaf1 inhib 3.8, SENP7 inh 12.1 and SENP8 block-2 1.5.
Screening CCCCc1nc(N2CCN(C(=O)c3ccco3)CC2)c(C#N)c2c1CCCC2 returned SENP8 block-1 -312.7, SENP6 block -13.3, UBC13 inh 4.6, Apaf1 inhib 41.8*, SENP7 inh -14.4 and SENP8 block-2 -9.3.
For COc1cc(C2Nc3cccc4cccc(c34)N2)cc(OC)c1O the results were SENP8 block-1 58.0*, SENP6 block 18.7, UBC13 inh -26.6, Apaf1 inhib 35.6, SENP7 inh 97.6* and SENP8 block-2 8.5.
`O=C(Nc1nc2c(s1)CCCC2)c1cccnc1` gave SENP8 block-1 -1.7, SENP6 block 35.7, UBC13 inh -13.3, Apaf1 inhib 2.0, SENP7 inh 49.1 and SENP8 block-2 15.9.
N#C/C(=N\Nc1ccc(S(=O)(=O)N2CCc3ccccc32)cc1)C(N)=S was read as SENP8 block-1 41.2*, SENP6 block -19.9, UBC13 inh -48.9, Apaf1 inhib 5.1, SENP7 inh -5.7 and SENP8 block-2 -6.6.
For O=C(Oc1ccc(Br)cc1C(=S)N1CCCCC1)c1cc([N+](=O)[O-])cc([N+](=O)[O-])c1 the results were SENP8 block-1 43.8*, SENP6 block -2.2, UBC13 inh 2.8, Apaf1 inhib 8.2, SENP7 inh 6.6 and SENP8 block-2 2.3.
For COc1ccc(NC(C)c2cc(Cl)ccc2O)cc1 (centres undefined) the results were SENP8 block-1 47.0*, SENP6 block -11.9, UBC13 inh 3.8, Apaf1 inhib -2.7, SENP7 inh -5.4 and SENP8 block-2 -6.1.
NC1=C(Cl)C(=O)c2ccc(S(N)(=O)=O)cc2C1=O was read as SENP8 block-1 96.1*.
COC(=O)CCCC1=CC2=CC(=O)C(C)(OC(=O)c3cccs3)C(=O)C2=CN1C1CCCCC1 (centres undefined) was read as SENP8 block-1 26.6, SENP6 block 3.8, UBC13 inh -50.4, Apaf1 inhib 29.1, SENP7 inh -6.1 and SENP8 block-2 5.0.
`O=c1[nH]c(=O)c2cn[nH]c2[nH]1` gave SENP8 block-1 -6.0, SENP6 block -18.0, UBC13 inh 1.7, Apaf1 inhib -8.5, SENP7 inh 5.1 and SENP8 block-2 1.1.
`CCCCNC(=O)C(C1CCCCC1)N(CCN(C)C)C(=O)CCCN1C(=O)NC(c2ccc(-c3ccccc3)cc2)C(C(=O)OCc2ccccc2)=C1C` (centres undefined) gave Apaf1 inhib 64.3* and SENP7 inh 9.4.
O=C(N/N=C/c1c[nH]c2ccccc12)c1cccc([N+](=O)[O-])c1 was read as SENP8 block-1 35.2, SENP6 block 0.0, UBC13 inh 0.6, Apaf1 inhib -6.1, SENP7 inh 0.9 and SENP8 block-2 -11.7.
`COc1ccccc1C(=O)Nc1ccc(OCC(=O)N2C(C)CCCC2C)cc1` (centres undefined) gave SENP8 block-1 10.0, SENP6 block 7.3, UBC13 inh 2.6, Apaf1 inhib -13.4, SENP7 inh 2.7 and SENP8 block-2 11.5.
COCCN1Cc2cccc(C(=O)NCc3ccccc3OC)c2C1=O was read as SENP8 block-1 14.0, SENP6 block -3.6, UBC13 inh 3.4, Apaf1 inhib 1.6, SENP7 inh 5.0 and SENP8 block-2 2.3.
C#CCOCCOCCOCCNc1nc(N2CCN(C(=O)C([C@@H](C)CC)n3cc(C(N)COC(=O)C(F)(F)F)nn3)CC2)nc(N2CCN(C(=O)[C@H](CCCCN)n3cc(C(N)[C@H](C)CC)nn3)CC2)n1 (some centres undefined) was read as SENP6 block -1.6, UBC13 inh 113.9*, Apaf1 inhib 21.7, SENP7 inh 0.6 and SENP8 block-2 -5.7.
For Cc1ccnc(NC(=O)c2ccc([N+](=O)[O-])s2)c1 the results were SENP8 block-1 9.5, SENP6 block 35.1, UBC13 inh -7.9, Apaf1 inhib 5.8, SENP7 inh 42.7 and SENP8 block-2 23.1.
For C#CCOCCOCCOCCNc1nc(N2CCN(C(=O)[C@H](CCCCN)n3cc([C@@H](N)C(C)CC)nn3)CC2)nc(N2CCN(C(=O)[C@H](CCCCN)n3cc([C@@H](N)CO)nn3)CC2)n1 (some centres undefined) the results were SENP6 block 2.5, UBC13 inh 46.3*, Apaf1 inhib -10.7, SENP7 inh -2.4 and SENP8 block-2 1.3.
`CCOC(=O)C1(CCCc2ccccc2)CCN(C(=O)CCOC)CC1` gave SENP8 block-1 5.9, SENP6 block 86.7*, UBC13 inh -0.9, Apaf1 inhib 5.9, SENP7 inh -5.5 and SENP8 block-2 -9.0.
